Results taken from ChEMBL document CHEMBL3286255, “Rational design and synthesis of novel thiazolidin-4-ones as non-nucleoside HIV-1 reverse transcriptase inhibitors” (Bioorg Med Chem, 2014).

Experiments:
[1] = Selectivity index, ratio of CC50 for human TZM-bl cells to EC50 for R5 tropic Human immunodeficiency virus 1 VB59 subtype C; format: toxicity, cell-based; details: read-out: Ratio CC50/EC50
[2] = test system: Human immunodeficiency virus 1; assay: Antiviral activity against R5 tropic Human immunodeficiency virus 1 ADA5 subtype B infected in human TZM-bl cells assessed as reduction in virus-induced cytopathic effect after 48 hrs by luminescence assay; format: functional, organism-based; details: Human immunodeficiency virus 1, ADA5 subtype B, TZM-bl, 48 h; read-out: EC50
Procedure, shortened: (§1)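 TZM-bl cells (HeLa-derived; CD4, CXCR4, CCR5; LTR-driven luciferase) seeded 1×10^4/well, left overnight at 37 °C, 5% CO2, then infected with 400 TCID50 virus for 2 h. Serial compound dilutions added in duplicate, only at levels giving >50% viability. […] Mean of two independent assays; nevirapine as positive control.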

[3] = test system: Human immunodeficiency virus 1; assay: Antiviral activity against R5 tropic Human immunodeficiency virus 1 VB59 subtype C infected in human TZM-bl cells assessed as reduction in virus-induced cytopathic effect after 48 hrs by luminescence assay; format: functional, organism-based; details: Human immunodeficiency virus 1, VB59 subtype C, TZM-bl, 48 h; read-out: EC50; procedure, shortened: as §1
[4] = Selectivity index, ratio of CC50 for human TZM-bl cells to EC50 for X4 tropic Human immunodeficiency virus 1 UG070 subtype D; format: toxicity, cell-based; details: read-out: Ratio CC50/EC50
[5] = test system: Human immunodeficiency virus 1; assay: Antiviral activity against X4 tropic Human immunodeficiency virus 1 3B subtype B infected in human TZM-bl cells assessed as reduction in virus-induced cytopathic effect after 48 hrs by luminescence assay; format: functional, organism-based; details: Human immunodeficiency virus 1, 3B subtype B, TZM-bl, 48 h; read-out: EC50; procedure, shortened: as §1
[6] = Selectivity index, ratio of CC50 for human TZM-bl cells to EC50 for R5 tropic Human immunodeficiency virus 1 ADA5 subtype B; format: toxicity, cell-based; details: read-out: Ratio CC50/EC50
[7] = test system: Human immunodeficiency virus; assay: Inhibition of HIV reverse transcriptase at 100 ug/ml after 1 hr by ELISA relative to control
Procedure, shortened: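 Kit ELISA for HIV RT. Template/primer, biotin- and DIG-labelled dNTPs and RT enzyme in lysis buffer incubated 1 h at 37 °C. Product captured on streptavidin, detected with anti-DIG-peroxidase and ABTS substrate, and read at 405 nm. Percent inhibition calculated against a no-inhibitor sample.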

[8] = Selectivity index, ratio of CC50 for human TZM-bl cells to EC50 for X4 tropic Human immunodeficiency virus 1 3B subtype B; format: toxicity, cell-based; details: read-out: Ratio CC50/EC50
[9] = Cytotoxicity against human TZM-bl cells after 48 hrs by MTT assay; format: cell-based
Procedure, shortened: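 TZM-bl cells seeded 1×10^4/well and left overnight at 37 °C, 5% CO2. Medium then replaced with a two-fold dilution series of compound in quadruplicate. […] Mean of three independent assays.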

[10] = test system: Human immunodeficiency virus 1; assay: Antiviral activity against X4 tropic Human immunodeficiency virus 1 UG070 subtype D infected in human TZM-bl cells assessed as reduction in virus-induced cytopathic effect after 48 hrs by luminescence assay; format: functional, organism-based; details: Human immunodeficiency virus 1, UG070 subtype D, TZM-bl, 48 h; read-out: EC50; procedure, shortened: as §1

Row | SMILES | EC50 [2] [µM] | EC50 [3] [µM] | EC50 [5] [µM] | inhibition [7] [%] | EC50 [10] [µM] | selectivity ratio [1] | selectivity ratio [4] | selectivity ratio [6] | selectivity ratio [8] | CC50 at 48 h [9] [µM]
1 | COc1cc(OC)nc(N2C(=O)CSC2c2c(F)cccc2F)n1 (stereo not given) | 0.31 | 0.48 | 0.25 | 82.9 | 0.53 | 161 | 144 | 250 | 310 | 77.5
2 | N#Cc1ccc(NN2C(=O)CSC2c2c(Cl)cccc2Cl)cc1 (stereo not given) | 5.42 | 25.7 | 30.3 | 22.2 | 36.9 | 2.54 | 1.76 | 12 | 2.14 | 65.3

Further lines, with some results ahead:

Row | EC50 [2] [µM] | EC50 [3] [µM] | EC50 [5] [µM] | inhibition [7] [%] | EC50 [10] [µM] | SMILES | selectivity ratio [1] | selectivity ratio [4] | selectivity ratio [6] | selectivity ratio [8] | CC50 at 48 h [9] [µM]
3 | 26.4 | 46.5 | 40.4 | 37.9 | 51.1 | Cc1cc(C)nc(N2C(=O)CSC2c2ccc(C#N)cc2)c1 (stereo not given) | 3.18 | 2.9 | 5.62 | 3.66 | 148
4 | 16.2 | 35 | 33.5 | 26.3 | 49.6 | N#Cc1ccc(NN2C(=O)CSC2c2c(F)cccc2Cl)cc1 (stereo not given) | 2.18 | 1.54 | 4.7 | 2.27 | 76.5
5 | 4.62 | < 7.13 | 20.5 | 42 | 7.13 | N#Cc1ccc(N2C(=O)CSC2c2c(Cl)cccc2Cl)nc1 (stereo not given) | 8.4 | 8.4 | 13 | 2.92 | 60
